Assay results from ChEMBL document CHEMBL3407388, “Synthesis, anticancer activity and molecular docking studies on a series of heterocyclic trans-cyanocombretastatin analogues as antitubulin agents” (2015).

Columns and labels:
Assay type in all cases: functional
[1] = test system: MDA-MB-435; assay: Cytotoxicity against human MDA-MB-435 cells assessed as growth inhibition after 48 hrs by SRB assay; conditions: MDA-MB-435, 48 h
How it was run: (§1)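 NCI 60-cell panel; compounds passing a single-dose screen (10−5 M, 48 h) were tested at five 10-fold dilutions (10−4 to 10−8 M) with 48 h drug exposure. GI50 is the molar concentration giving 50% reduction in net cell growth relative to cell numbers on day 0.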

[2] = test system: MDA-MB-231; assay: Cytotoxicity against human MDA-MB-231 cells assessed as growth inhibition after 48 hrs by SRB assay; conditions: MDA-MB-231, 48 h; how it was run: as §1
[3] = test system: HT-29; assay: Cytotoxicity against human HT-29 cells assessed as growth inhibition after 48 hrs by SRB assay; conditions: HT-29, 48 h; how it was run: as §1
[4] = test system: IGROV-1; assay: Cytotoxicity against human IGROV1 cells assessed as growth inhibition after 48 hrs by SRB assay; conditions: IGROV-1, 48 h; how it was run: as §1
[5] = test system: SNB-75; assay: Cytotoxicity against human SNB75 cells assessed as growth inhibition after 48 hrs by SRB assay; conditions: SNB-75, 48 h
[6] = test system: SF-268; assay: Cytotoxicity against human SF268 cells assessed as growth inhibition after 48 hrs by SRB assay; conditions: SF-268, 48 h; how it was run: as §1
[7] = test system: SK-OV-3; assay: Cytotoxicity against human SKOV3 cells assessed as growth inhibition after 48 hrs by SRB assay; conditions: SK-OV-3, 48 h; how it was run: as §1
[8] = test system: COLO 205; assay: Cytotoxicity against human COLO205 cells assessed as growth inhibition after 48 hrs by SRB assay; conditions: COLO 205, 48 h; how it was run: as §1
[9] = Cytotoxicity against human OVCAR3 cells assessed as growth inhibition after 48 hrs by SRB assay; conditions: OVCAR-3, 48 h; how it was run: as §1
[10] = test system: SK-MEL-5; assay: Cytotoxicity against human SK-MEL-5 cells assessed as growth inhibition after 48 hrs by SRB assay; conditions: SK-MEL-5, 48 h; how it was run: as §1
[11] = test system: NCI-H23; assay: Cytotoxicity against human NCI-H23 cells assessed as growth inhibition after 48 hrs by SRB assay; conditions: NCI-H23, 48 h; how it was run: as §1
[12] = Cytotoxicity against human PC3 cells assessed as growth inhibition after 48 hrs by SRB assay; conditions: PC-3, 48 h; how it was run: as §1
[13] = test system: HCC 2998; assay: Cytotoxicity against human HCC2998 cells assessed as growth inhibition after 48 hrs by SRB assay; conditions: HCC 2998, 48 h; how it was run: as §1
[14] = test system: SN12C; assay: Cytotoxicity against human SN12C cells assessed as growth inhibition after 48 hrs by SRB assay; how it was run: as §1
[15] = test system: HL-60(TB); assay: Cytotoxicity against human HL-60(TB) cells assessed as growth inhibition after 48 hrs by SRB assay; conditions: HL-60, 48 h
How it was run: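 NCI 60-cell panel, leukemia subpanel. Five-dose screen at 10-fold dilutions from 10−4 to 10−8 M with 48 h drug exposure. GI50 is the molar concentration giving 50% reduction in net cell growth compared with cell numbers on day 0.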

[16] = test system: SF-539; assay: Cytotoxicity against human SF539 cells assessed as growth inhibition after 48 hrs by SRB assay; conditions: SF-539, 48 h; how it was run: as §1
[17] = Cytotoxicity against human NCI-ADR-RES cells assessed as growth inhibition after 48 hrs by SRB assay; how it was run: as §1
[18] = test system: 786-0; assay: Cytotoxicity against human 786-0 cells assessed as growth inhibition after 48 hrs by SRB assay; conditions: 786-0, 48 h; how it was run: as §1
[19] = test system: BT-549; assay: Cytotoxicity against human BT549 cells assessed as growth inhibition after 48 hrs by SRB assay; conditions: BT-549, 48 h; how it was run: as §1
[20] = test system: KM12; assay: Cytotoxicity against human KM12 cells assessed as growth inhibition after 48 hrs by SRB assay; conditions: KM12, 48 h; how it was run: as §1
[21] = test system: RXF 393; assay: Cytotoxicity against human RXF393 cells assessed as growth inhibition after 48 hrs by SRB assay; conditions: RXF 393, 48 h; how it was run: as §1
[22] = test system: M14; assay: Cytotoxicity against human M14 cells assessed as growth inhibition after 48 hrs by SRB assay; conditions: M14, 48 h; how it was run: as §1
[23] = Cytotoxicity against human UACC62 cells assessed as growth inhibition after 48 hrs by SRB assay; conditions: UACC-62, 48 h
[24] = test system: NCI-H460; assay: Cytotoxicity against human NCI-H460 cells assessed as growth inhibition after 48 hrs by SRB assay; conditions: NCI-H460, 48 h; how it was run: as §1
[25] = Cytotoxicity against human HCT15 cells assessed as growth inhibition after 48 hrs by SRB assay; conditions: HCT-15, 48 h; how it was run: as §1
[26] = test system: NCI-H226; assay: Cytotoxicity against human NCI-H226 cells assessed as growth inhibition after 48 hrs by SRB assay; conditions: NCI-H226, 48 h; how it was run: as §1
[27] = test system: SNB-19; assay: Cytotoxicity against human SNB19 cells assessed as growth inhibition after 48 hrs by SRB assay; conditions: SNB-19, 48 h; how it was run: as §1
[28] = Cytotoxicity against human OVCAR8 cells assessed as growth inhibition after 48 hrs by SRB assay; conditions: OVCAR-8, 48 h; how it was run: as §1
[29] = test system: SF-295; assay: Cytotoxicity against human SF295 cells assessed as growth inhibition after 48 hrs by SRB assay; conditions: SF-295, 48 h; how it was run: as §1
[30] = test system: K562; assay: Cytotoxicity against human K562 cells assessed as growth inhibition after 48 hrs by SRB assay; conditions: K562, 48 h; how it was run: as §1
[31] = test system: LOX IMVI; assay: Cytotoxicity against human LOXIMVI cells assessed as growth inhibition after 48 hrs by SRB assay; how it was run: as §1
[32] = test system: SW-620; assay: Cytotoxicity against human SW620 cells assessed as growth inhibition after 48 hrs by SRB assay; conditions: SW-620, 48 h
[33] = test system: DU-145; assay: Cytotoxicity against human DU145 cells assessed as growth inhibition after 48 hrs by SRB assay; conditions: DU-145, 48 h; how it was run: as §1
[34] = test system: A498; assay: Cytotoxicity against human A498 cells assessed as growth inhibition after 48 hrs by SRB assay; conditions: A498, 48 h; how it was run: as §1
[35] = Cytotoxicity against human Hs578T cells assessed as growth inhibition after 48 hrs by SRB assay; conditions: Hs-578T; how it was run: as §1
[36] = test system: RPMI-8226; assay: Cytotoxicity against human RPMI8226 cells assessed as growth inhibition after 48 hrs by SRB assay; conditions: RPMI-8226, 48 h; how it was run: as §1
[37] = test system: CAKI-1; assay: Cytotoxicity against human Caki1 cells assessed as growth inhibition after 48 hrs by SRB assay; conditions: CAKI-1, 48 h; how it was run: as §1
[38] = Cytotoxicity against human HCT116 cells assessed as growth inhibition after 48 hrs by SRB assay; conditions: HCT-116, 48 h; how it was run: as §1
[39] = test system: U-251; assay: Cytotoxicity against human U251 cells assessed as growth inhibition after 48 hrs by SRB assay; conditions: U-251, 48 h
[40] = test system: MCF7; assay: Cytotoxicity against human MCF7 cells assessed as growth inhibition after 48 hrs by SRB assay; conditions: MCF7, 48 h; how it was run: as §1
[41] = test system: TK-10; assay: Cytotoxicity against human TK10 cells assessed as growth inhibition after 48 hrs by SRB assay; conditions: TK-10, 48 h
[42] = test system: MOLT-4; assay: Cytotoxicity against human MOLT4 cells assessed as growth inhibition after 48 hrs by SRB assay; conditions: MOLT-4, 48 h; how it was run: as §1
[43] = Cytotoxicity against human OVCAR4 cells assessed as growth inhibition after 48 hrs by SRB assay; conditions: OVCAR-4, 48 h; how it was run: as §1

## COc1cc(/C(C#N)=C/c2cc3ccccc3[nH]2)cc(OC)c1OC
[1]
  GI50: < 10 nM
[2]
  GI50: 14 nM
[3]
  GI50: < 10 nM
[4]
  GI50: < 10 nM
[5]
  GI50: < 10 nM
[6]
  GI50: 15 nM
[7]
  GI50: < 10 nM
[8]
  GI50: 16 nM
[9]
  GI50: < 10 nM
[10]
  GI50: < 10 nM
[11]
  GI50: < 10 nM
[12]
  GI50: < 10 nM
[13]
  GI50: 18 nM
[14]
  GI50: < 10 nM
[15]
  GI50: < 10 nM
[16]
  GI50: < 10 nM
[17]
  GI50: < 10 nM
[18]
  GI50: < 10 nM
[19]
  GI50: < 10 nM
[20]
  GI50: < 10 nM
[21]
  GI50: < 10 nM
[22]
  GI50: < 10 nM
[23]
  GI50: < 10 nM
[24]
  GI50: < 10 nM
[25]
  GI50: < 10 nM
[26]
  GI50: < 10 nM
[27]
  GI50: < 10 nM
[28]
  GI50: < 10 nM
[29]
  GI50: < 10 nM
[30]
  GI50: < 10 nM
[31]
  GI50: < 10 nM
[32]
  GI50: < 10 nM
[33]
  GI50: < 10 nM
[34]
  GI50: < 10 nM
[35]
  GI50: < 10 nM
[36]
  GI50: < 10 nM
[37]
  GI50: < 10 nM
[38]
  GI50: < 10 nM
[39]
  GI50: < 10 nM
[40]
  GI50: 16 nM
[41]
  GI50: < 10 nM
[42]
  GI50: 23 nM
[43]
  GI50: 15200 nM

## COc1cc(/C(C#N)=C/c2cc3ccccc3n2Cc2ccc(C#N)cc2)cc(OC)c1OC
[1]
  GI50: 24 nM
[2]
  GI50: 294 nM
[3]
  GI50: 48 nM
[4]
  GI50: 183 nM
[5]
  GI50: 39 nM
[6]
  GI50: 86 nM
[7]
  GI50: 87 nM
[8]
  GI50: 97 nM
[9]
  GI50: 42 nM
[10]
  GI50: 60 nM
[11]
  GI50: 246 nM
[12]
  GI50: 105 nM
[13]
  GI50: 265 nM
[14]
  GI50: 269 nM
[15]
  GI50: 31 nM
[16]
  GI50: 39 nM
[17]
  GI50: 73 nM
[18]
  GI50: 137 nM
[19]
  GI50: 109 nM
[20]
  GI50: 47 nM
[21]
  GI50: 55 nM
[22]
  GI50: 56 nM
[23]
  GI50: 58 nM
[24]
  GI50: 93 nM
[25]
  GI50: 89 nM
[26]
  GI50: 14500 nM
[27]
  GI50: 85 nM
[28]
  GI50: 124 nM
[29]
  GI50: 37 nM
[30]
  GI50: 39 nM
[31]
  GI50: 90 nM
[32]
  GI50: 48 nM
[33]
  GI50: 207 nM
[34]
  GI50: 29 nM
[35]
  GI50: 92 nM
[36]
  GI50: 199 nM
[37]
  GI50: 35 nM
[38]
  GI50: 47 nM
[39]
  GI50: 44 nM
[40]
  GI50: 39 nM
[41]
  GI50: 20100 nM
[42]
  GI50: 274 nM
[43]
  GI50: 672 nM

## COc1cc(OC)cc(/C(C#N)=C/c2c[nH]c3ccccc23)c1
[1]
  GI50: 20 nM
[2]
  GI50: 644 nM
[3]
  GI50: 38 nM
[4]
  GI50: 347 nM
[5]
  GI50: 34 nM
[6]
  GI50: 78 nM
[7]
  GI50: 117 nM
[8]
  GI50: 47 nM
[9]
  GI50: 31 nM
[10]
  GI50: 48 nM
[11]
  GI50: 256 nM
[12]
  GI50: 75 nM
[13]
  GI50: 207 nM
[14]
  GI50: 77 nM
[15]
  GI50: 31 nM
[16]
  GI50: 52 nM
[17]
  GI50: 33 nM
[18]
  GI50: 77 nM
[19]
  GI50: 49 nM
[20]
  GI50: 40 nM
[21]
  GI50: 83 nM
[22]
  GI50: 42 nM
[23]
  GI50: 49 nM
[24]
  GI50: 39 nM
[25]
  GI50: 53 nM
[26]
  GI50: 8180 nM
[27]
  GI50: 62 nM
[28]
  GI50: 103 nM
[29]
  GI50: 45 nM
[30]
  GI50: 43 nM
[31]
  GI50: 78 nM
[32]
  GI50: 44 nM
[33]
  GI50: 130 nM
[34]
  GI50: 35 nM
[35]
  GI50: 611 nM
[36]
  GI50: 65 nM
[37]
  GI50: 35 nM
[38]
  GI50: 42 nM
[39]
  GI50: 45 nM
[40]
  GI50: 41 nM
[41]
  GI50: 10300 nM
[42]
  GI50: 49 nM
[43]
  GI50: 3520 nM
